Among the data in ChEMBL document CHEMBL3763095, “Naphtho[1',2':4,5]imidazo[1,2-a]pyridine-5,6-diones: Synthesis, enzymatic reduction and cytotoxic activity” (Bioorg Med Chem Lett, 2016) are kcat/Km values, retold here.

What all share (set-up): species or system Homo sapiens
Substrate in data set [1]: O=C1C(=O)c2c(nc3ccc(F)cn23)-c2ccccc21
As to the kind of experiment: (§1) Activity of NADPH:cytochrome P-450R (unknown origin) assessed as NADPH oxidation by spectrophotometric analysis. The procedure, abridged: (§2)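 Initial rates of enzymatic reduction measured at varied compound concentrations with NADPH fixed at 150 µM. Reactivity expressed as apparent second-order k_cat/K_m, taken as the efficiency of reduction by the reduced free enzyme (ping-pong scheme).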

Substrate in data set [2]: COc1ccc2nc3c(n2c1)C(=O)C(=O)c1ccccc1-3
The description is as §1. The procedure, abridged:
as §2

Substrate in data set [3]: O=C1C(=O)c2c(nc3ncccn23)-c2ccccc21
The description is as §1. The procedure, abridged: as §2

Substrate in data set [4]: O=C1C(=O)c2c(nc3ccc4ccccc4n23)-c2ccccc21
Described as §1. The procedure, abridged: as §2

Substrate in data set [5]: Cc1ccc2nc3c(n2c1)C(=O)C(=O)c1ccccc1-3
Described as §1. The procedure, abridged:
as §2

Substrate in data set [6]: O=C1C(=O)c2c(nc3ccc(C(F)(F)F)cn23)-c2ccccc21
Described as §1. The essentials:
as §2

Substrate in data set [7]: O=C1C(=O)c2c(nc3ccc(Cl)cn23)-c2ccccc21
The description is as §1. The procedure, abridged: as §2

Substrate in data set [8]: O=C1C(=O)c2c(nc3ccc([N+](=O)[O-])cn23)-c2ccccc21
The description is as §1. The essentials: as §2

Substrate in data set [9]: O=C1C(=O)c2c(nc3ccc(Br)cn23)-c2ccccc21
Described as §1. The essentials: as §2

Substrate in data set [10]: O=C1C(=O)c2c(nc3ccccn23)-c2ccc([N+](=O)[O-])cc21
The description is as §1. The procedure, abridged:
as §2

Substrate in data set [11]: O=C1C(=O)c2c(nc3ccccn23)-c2ccccc21
Described as §1. The essentials:
as §2

Substrate in data set [12]: Cc1cccn2c3c(nc12)-c1ccccc1C(=O)C3=O
Described as §1. The essentials: as §2

Substrate in data set [13]: Cc1ccn2c3c(nc2c1)-c1ccccc1C(=O)C3=O
Described as §1. The procedure, abridged:
as §2

B1: NADPH--cytochrome P450 reductase (Homo sapiens) (protein)
chain: MGDSHVDTSSTVSEAVAEEVSLFSMTDMILFSLIVGLLTYWFLFRKKKEEVPEFTKIQTLTSSVRESSFVEKMKKTGRNIIVFYGSQTGTAEEFANRLSKDAHRYGMRGMSADPEEYDLADLSSLPEIDNALVVFCMATYGEGDPTDNAQDFYDWLQETDVDLSGVKFAVFGLGNKTYEHFNAMGKYVDKRLEQLGAQRIFELGLGDDDGNLEEDFITWREQFWPAVCEHFGVEATGEESSIRQYELVVHTDIDAAKVYMGEMGRLKSYENQKPPFDAKNPFLAAVTTNRKLNQGTERHLMHLELDISDSKIRYESGDHVAVYPANDSALVNQLGKILGADLDVVMSLNNLDEESNKKHPFPCPTSYRTALTYYLDITNPPRTNVLYELAQYASEPSEQELLRKMASSSGEGKELYLSWVVEARRHILAILQDCPSLRPPIDHLCELLPRLQARYYSIASSSKVHPNSVHICAVVVEYETKAGRINKGVATNWLRAKEPAGENGGRALVPMFVRKSQFRLPFKATTPVIMVGPGTGVAPFIGFIQERAWLRQQGKEVGETLLYYGCRRSDEDYLYREELAQFHRDGALTQLNVAFSREQSHKVYVQHLLKQDREHLWKLIEGGAHIYVCGDARNMARDVQNTFYDIVAELGAMEHAQAVDYIKKLMTKGRYSLDVWS
As to B1, the kcat/Km in data set [1] turned out to be 2.4e+07 M⁻¹ s⁻¹; in data set [2], 2.9e+07 M⁻¹ s⁻¹; in data set [3], 3.4e+07 M⁻¹ s⁻¹; in data set [4] it was 5.6e+06 M⁻¹ s⁻¹; in data set [5], 8.9e+06 M⁻¹ s⁻¹; in data set [6], 3.5e+07 M⁻¹ s⁻¹. The kcat/Km in data set [7] was 5.4e+07 M⁻¹ s⁻¹; in data set [8], 5.9e+07 M⁻¹ s⁻¹; in data set [9], 3.7e+07 M⁻¹ s⁻¹; in [10] it was 7.2e+07 M⁻¹ s⁻¹; in data set [11], 3.1e+07 M⁻¹ s⁻¹; in data set [12] it was 1.3e+07 M⁻¹ s⁻¹. Moreover, the kcat/Km in data set [13] came to 1.4e+07 M⁻¹ s⁻¹.
